The source made the active and inactive calls. The rule behind the calls is not given here. Where a SMILES comes first, the peptide text is derived from it. [ ]: non-standard residue; d: D form.
How the values were obtained:
[1] = target: T1, Endothelin receptor type B (Rattus norvegicus, UniProt P21451); assay: In vitro inhibition of [125I]ET1 binding to rat cerebellum Endothelin B receptor.; format: tissue-based
T1 sequence (P21451 whole entry): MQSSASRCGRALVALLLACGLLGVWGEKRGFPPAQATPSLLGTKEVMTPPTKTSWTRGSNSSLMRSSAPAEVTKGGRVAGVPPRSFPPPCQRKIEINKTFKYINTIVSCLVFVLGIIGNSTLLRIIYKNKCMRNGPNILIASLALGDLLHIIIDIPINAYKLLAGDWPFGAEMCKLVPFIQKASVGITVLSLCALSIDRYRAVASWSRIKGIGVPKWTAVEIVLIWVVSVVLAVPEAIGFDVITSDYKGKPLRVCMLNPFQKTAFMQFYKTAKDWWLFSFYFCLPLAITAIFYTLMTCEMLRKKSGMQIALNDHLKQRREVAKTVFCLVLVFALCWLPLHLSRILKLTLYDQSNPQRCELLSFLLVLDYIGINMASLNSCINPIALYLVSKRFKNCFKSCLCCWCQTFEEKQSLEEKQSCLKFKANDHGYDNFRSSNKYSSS
In short: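 Rat cerebellum was homogenized in Tris/sucrose/EDTA buffer with protease inhibitors; the 40000g membrane pellet was used. Nonspecific binding was defined with 500 nM ET-1. IC50 by curve fitting; single experiment.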

[2] = target: T2, Endothelin-1 receptor (Rattus norvegicus, UniProt P26684); assay: In vitro inhibition of [125I]ET1 binding to rat A10 cell Endothelin A receptor.; format: cell-based
T2 sequence (P26684 whole entry): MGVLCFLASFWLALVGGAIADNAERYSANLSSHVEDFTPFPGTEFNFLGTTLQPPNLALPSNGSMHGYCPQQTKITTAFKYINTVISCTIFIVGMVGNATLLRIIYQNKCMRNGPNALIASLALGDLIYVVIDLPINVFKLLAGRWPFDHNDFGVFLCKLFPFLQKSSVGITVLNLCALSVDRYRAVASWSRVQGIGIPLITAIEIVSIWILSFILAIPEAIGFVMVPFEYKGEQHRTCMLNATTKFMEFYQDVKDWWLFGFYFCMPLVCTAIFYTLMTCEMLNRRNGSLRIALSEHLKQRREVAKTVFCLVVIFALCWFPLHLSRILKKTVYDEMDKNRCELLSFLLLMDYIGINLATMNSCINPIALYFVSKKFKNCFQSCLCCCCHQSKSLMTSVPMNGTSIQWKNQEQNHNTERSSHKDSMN
In short: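 Rat A10 cells were harvested, washed in 50 mM Hepes pH 7.3 with 1 mM CaCl2 and 5 mM MgCl2, and frozen. Nonspecific binding was defined with 500 nM ET-1. IC50 came from curve fitting; mean of n ± SEM.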

[3] = species: Rattus norvegicus; assay: Antagonism of ET-1 mediated contraction of isolated de-endothelialized rat aortic rings; format: functional, Aorta
[4] = test system: Rattus norvegicus; assay: Effect of compound on ET-1 induced changes in diastolic blood pressure in the pithed rat pretreated with BQ 788 (3 mg/kg) at 75 uM/kg (iv) dose; format: functional, Artery
In short: (§1)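 Male Sprague-Dawley rats (250–350 g), isoflurane-anesthetized, pithed and artificially respired. Dosing via the jugular vein; blood pressure via carotid artery transducer. BQ 788 (3 mg/kg) and test compound given iv 10 min before a bolus ET-1 dose–pressor curve (0.01–10 nmol/kg). Fold rightward shift from vehicle measured at the ET-1 dose giving a 40 mmHg diastolic change. Mean of 4–6 rats.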

[5] = test system: Rattus norvegicus; assay: Effect of compound on ET-1 induced changes in diastolic blood pressure in the pithed rat pretreated with BQ 788 (3 mg/kg) at 2.5 uM/kg (iv) dose; NS = Not significant; format: functional, organism-based; conditions: Artery; in short: as §1
[6] = test system: Rattus norvegicus; assay: Effect of compound on ET-1 induced changes in diastolic blood pressure in the pithed rat pretreated with BQ 788 (3 mg/kg) at 25 uM/kg (iv) dose; format: functional, Artery; in short: as §1
[7] = test system: Rattus norvegicus; assay: Effect of compound on ET-1 induced changes in diastolic blood pressure in the pithed rat pretreated with BQ 788 (3 mg/kg) at 7.5 uM/kg (iv) dose; format: functional, Artery; in short: as §1

IC50 [1] | IC50 [2] | Compound | also measured
> 30000 nM | 1000 nM | O=C(O)c1cc(-c2ccc(OCc3ccccc3)cc2OCc2ccccc2)n[nH]1 | –
5000 nM | – | Cc1ccccc1C(CCC(=O)O)Oc1cc(OCc2ccsc2)ccc1C#N (stereo not drawn) | –
10000 nM | 20 nM | Cc1ccccc1C(CCC(=O)O)Oc1cc(OCc2ccsc2)ccc1-c1cc[nH]n1 (stereo not drawn) | –
10000 nM | 5 nM | Cc1ccccc1[C@@H](CCC(=O)O)Oc1cc(OCc2cccnc2)ccc1C#N | Shift [4]: 36.58; Shift [5]: inactive; Shift [6]: 10.48; Shift [7]: 2.27
10000 nM | 69 nM | Cc1ccccc1[C@@H](CCC(=O)O)Oc1cc(OCc2ccc3c(c2)OCO3)ccc1C#N | –
10000 nM | 40 nM | Cc1ccccc1C(CCC(=O)O)Oc1cc(OCc2ccsc2)ccc1-c1ccccn1 (stereo not drawn) | –
10000 nM | – | Cc1ccccc1[C@H](CCC(=O)O)Oc1cc(OCc2ccsc2)ccc1C#N | –

Continued, compound first:

Compound | IC50 [1] | IC50 [2] | also measured
Cc1ccccc1C(CCC(=O)O)Oc1cc(OCc2ccsc2)ccc1-c1ncc[nH]1 (stereo not drawn) | > 10000 nM | 163 nM | –
Cc1ccccc1[C@@H](CCC(=O)O)Oc1cc(OCc2ccsc2)ccc1C#N | > 10000 nM | – | pKB [3]: 7.4
Cc1ccccc1[C@@H](CCC(=O)O)Oc1cc(OCc2ccncc2)ccc1C#N | 10000 nM | 20 nM | pKB [3]: 7.1
Cc1ccccc1C(CCC(=O)O)Oc1cc(OCc2ccsc2)ccc1C(=O)O (stereo not drawn) | > 10000 nM | 207 nM | –
Cc1ccccc1[C@@H](CCC(=O)O)Oc1cc(OCc2cnsc2)ccc1C#N | 10000 nM | 7 nM | pKB [3]: 7.3
Cc1ccccc1C(CCC(=O)O)C(=O)c1cccc(OCc2ccsc2)c1 (stereo not drawn) | > 30000 nM | 110 nM | pKB [3]: 5.7
Cc1ccccc1C(CCC(=O)O)Oc1cc(OCc2ccsc2)ccc1C(N)=O (stereo not drawn) | 10000 nM | 29 nM | –
CC(=O)c1ccc(OCc2ccsc2)cc1OC(CCC(=O)O)c1ccccc1C (stereo not drawn) | 10000 nM | 26 nM | –
CC(C)C[C@@H]1NC(=O)[C@@H](C(C)C)NC(=O)[C@@H]2CCCN2C(=O)[C@@H](CC(=O)O)NC(=O)[C@@H](Cc2c[nH]c3ccccc23)NC1=O [BQ-123] (cyclo(L[dW][dD]P[dV])) | – | 14 nM | –
Cc1ccccc1C(CCC(=O)O)Oc1cccc(OCc2ccsc2)c1 (stereo not drawn) | > 30000 nM | 871 nM | –
Cc1ccccc1C(CCC(=O)O)Oc1cc(OCc2ccsc2)ccc1-c1cc(C(=O)O)[nH]n1 (stereo not drawn) | 3000 nM | 7 nM | pKB [3]: 7.3
Cc1ccccc1C(CCC(=O)O)Oc1cc(OCc2ccsc2)ccc1-c1ncco1 (stereo not drawn) | 10000 nM | 20 nM | –

Source: ChEMBL document CHEMBL1131032, “Selective endothelin A receptor antagonists. 3. Discovery and structure-activity relationships of a series of 4-phenoxybutanoic acid derivatives” (J Med Chem, 1998)
